Reference: ChEMBL document CHEMBL4765310, “Discovery of 4-(3,5-dimethoxy-4-(((4-methoxyphenethyl)amino)methyl)phenoxy)-N-phenylaniline as a novel c-myc inhibitor against colorectal cancer in vitro and in vivo” (Eur J Med Chem, 2020)
Active and inactive are the calls of the source. The rule behind the calls is not given here.

Columns and labels:
HT-29 [1] = assay: Antiproliferative activity against human HT-29 cells assessed as inhibition of cell viability measured after 72 hrs by MTT assay; assay type: functional, cell-based; conditions: HT-29, 72 h
How it was run: (§1)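 Cells kept at 37 °C, 5% CO₂ in RPMI 1640, L-15 or DMEM with 10% FBS and 1% penicillin-streptomycin. Plated at 2-4 × 10³ cells/well and dosed 24 h after plating. After 72 h exposure, MTT added for 2-4 h at 37 °C. Formazan dissolved in DMSO, absorbance read at 570 nm. IC50 is the mean of at least three independent experiments.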

L02 = assay: Cytotoxicity against human L02 cells assessed as inhibition of cell viability at 0.625 to 40 uM measured after 72 hrs by MTT assay; assay type: cell-based; conditions: l02, 72 h, dose 0.625-40 µM
How it was run: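 Cells were grown at 37 °C, 5% CO2, in medium with 10% FBS, and seeded at 2–4×10^3 cells/well. Compound was added 24 h after plating and left for 72 h. MTT (5 mg/mL stock) was then added for 2–4 h at 37 °C, formazan was dissolved in DMSO, and absorbance read at 570 nm. Values are means of at least three independent experiments.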

SW-620 = assay: Antiproliferative activity against human SW-620 cells assessed as inhibition of cell viability measured after 72 hrs by MTT assay; assay type: functional, cell-based; conditions: SW-620, 72 h; how it was run: as §1
HT-29 [2] = assay: Antitumour activity against human HT-29 cells xenografted in Balb/c mouse assessed as inhibition of tumour growth at 30 mg/kg, po administered via gavage for 30 days and measured every 2 days by vernier caliper analysis; assay type: functional, organism-based; conditions: time 30.0 day
How it was run: (§2)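 Female BALB/c nude mice, 6–7 weeks old, injected subcutaneously with 8×10^6 HT29 cells. At about 100 mm³ average tumour volume, mice were randomised into groups (n=5). Dosing was daily oral gavage for 30 days in 10% DMSO/1% Tween-80/saline, with a vehicle group. Tumour size (calipers; 0.5 × shortest diameter² × longest diameter) and body weight were recorded every two days.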

HCT-116 = assay: Antiproliferative activity against human HCT-116 cells assessed as inhibition of cell viability measured after 72 hrs by MTT assay; assay type: functional, cell-based; conditions: HCT-116, 72 h; how it was run: as §1
[3] = Toxicity in Balb/c mouse xenografted with human HT-29 cells assessed as reduction in body weight at 30 mg/kg, po administered via gavage measured after 10 days; assay type: organism-based; conditions: in vivo, 240 h, time 10 day; how it was run: as §2
DLD-1 = assay: Antiproliferative activity against human DLD-1 cells assessed as inhibition of cell viability measured after 72 hrs by MTT assay; assay type: functional, cell-based; conditions: DLD-1, 72 h; how it was run: as §1
HCT-15 = assay: Antiproliferative activity against human HCT-15 cells assessed as inhibition of cell viability measured after 72 hrs by MTT assay; assay type: functional, cell-based; conditions: HCT-15, 72 h; how it was run: as §1

## O=c1[nH]cc(F)c(=O)[nH]1 [FLUOROURACIL]
HT-29 [1]
  IC50: 13.4 µM
L02
  Activity: Toxic
SW-620
  IC50: 15.3 µM
HT-29 [2]
  Activity: Active
HCT-116
  IC50: 12.3 µM
[3]
  Activity: Toxic
DLD-1
  IC50: 11.4 µM
HCT-15
  IC50: 10.9 µM
